ChEMBL document CHEMBL1649256, “Comparison of assessment of oxygen consumption, Etest, and CLSI M38-A2 broth microdilution methods for evaluation of the susceptibility of Aspergillus fumigatus to posaconazole” (2009)
≈ marks a conversion by molar mass, not a printed value.

Assays:
Assay type in all cases: functional
Aspergillus fumigatus [1] = test: Antimicrobial activity against Aspergillus fumigatus isolate 25 by oxygen consumption method
Summary of the method: (§1)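 Conidial suspension in RPMI 1640 broth, 1.5 ml, with two drug concentrations (0.25 and 2 μg/ml). Tubes agitated 12 h at 37°C in a biological oxygen monitor. Available oxygen monitored continuously and quantified to assign the MIC.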

Aspergillus fumigatus [2] = test: Antimicrobial activity against Aspergillus fumigatus isolate 28 by oxygen consumption method; summary of the method: as §1
Aspergillus fumigatus [3] = test: Antimicrobial activity against Aspergillus fumigatus isolate 42 by CLSI M38-A2 broth microdilution method
Summary of the method: (§2)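 CLSI M38-A2 broth microdilution with posaconazole. MIC taken as the lowest concentration with no visible growth at 48 h. C. parapsilosis ATCC 22019 and C. krusei ATCC 6258 were included as QC strains in every run.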

Aspergillus fumigatus [4] = test: Antimicrobial activity against Aspergillus fumigatus isolate 1 by CLSI M38-A2 broth microdilution method
Summary of the method: (§3)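 Posaconazole broth microdilution follows CLSI M38-A2. The MIC is the lowest concentration with no visible growth at 48 h. Candida parapsilosis ATCC 22019 and Candida krusei ATCC 6258 were included as QC strains in every run.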

Aspergillus fumigatus [5] = test: Antimicrobial activity against Aspergillus fumigatus isolate 48 after 24 hrs by Etest; details: isolate 48, 24 h
Aspergillus fumigatus [6] = test: Antimicrobial activity against Aspergillus fumigatus isolate 14 after 48 hrs by Etest; details: isolate 14, 48 h
Summary of the method: (§4)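 Posaconazole Etest strips placed on RPMI 1640 agar with 2% glucose, pH 7.0, and run per the strip maker's instructions. Incubation at 35°C, with the MIC read at 24 h and at 48 h.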

Aspergillus fumigatus [7] = test: Antimicrobial activity against Aspergillus fumigatus isolate 22 after 48 hrs by Etest; details: isolate 22, 48 h
Summary of the method: (§5)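 Etest strips on RPMI 1640 agar with 2% glucose, pH 7.0, run per manufacturer's instructions. Incubated at 35°C; MIC read at 48 h.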

Aspergillus fumigatus [8] = test: Antimicrobial activity against Aspergillus fumigatus isolate 39 by CLSI M38-A2 broth microdilution method; summary of the method: as §2
Aspergillus fumigatus [9] = test: Antimicrobial activity against Aspergillus fumigatus isolate 47 after 24 hrs by Etest; details: isolate 47, 24 h
Aspergillus fumigatus [10] = test: Antimicrobial activity against Aspergillus fumigatus isolate 38 after 48 hrs by Etest; details: isolate 38, 48 h
Summary of the method: (§6)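 Posaconazole Etest strips on RPMI 1640 agar with 2% glucose, pH 7.0, run per the strip maker's instructions. Incubated at 35°C. MIC read at 24 h and at 48 h, matching the time in each line.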

Aspergillus fumigatus [11] = test: Antimicrobial activity against Aspergillus fumigatus isolate 13 after 48 hrs by Etest; details: isolate 13, 48 h; summary of the method: as §4
Aspergillus fumigatus [12] = test: Antimicrobial activity against Aspergillus fumigatus isolate 47 by CLSI M38-A2 broth microdilution method
Aspergillus fumigatus [13] = test: Antimicrobial activity against Aspergillus fumigatus isolate 22 by CLSI M38-A2 broth microdilution method
Summary of the method: (§7)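 Reference broth microdilution per CLSI M38-A2. MIC read as absence of visible growth at 48 h. C. parapsilosis ATCC 22019 and C. krusei ATCC 6258 QC strains run in each test session.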

Aspergillus fumigatus [14] = test: Antimicrobial activity against Aspergillus fumigatus isolate 33 by oxygen consumption method
Summary of the method: (§8)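 Conidial suspension in RPMI 1640 broth, tested at two posaconazole levels (0.25 and 2 μg/ml). Agitated for 12 h at 37°C in a biological oxygen monitor. MIC derived from continuous monitoring and quantification of the available oxygen.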

Aspergillus fumigatus [15] = test: Antimicrobial activity against Aspergillus fumigatus isolate 4 after 48 hrs by Etest; details: isolate 4, 48 h; summary of the method: as §6
Aspergillus fumigatus [16] = test: Antimicrobial activity against Aspergillus fumigatus isolate 6 by oxygen consumption method
Aspergillus fumigatus [17] = test: Antimicrobial activity against Aspergillus fumigatus isolate 42 after 48 hrs by Etest; details: isolate 42, 48 h; summary of the method: as §6
Aspergillus fumigatus [18] = test: Antimicrobial activity against Aspergillus fumigatus isolate 2 after 48 hrs by Etest; details: isolate 2, 48 h; summary of the method: as §4
Aspergillus fumigatus [19] = test: Antimicrobial activity against Aspergillus fumigatus isolate 33 after 48 hrs by Etest; details: isolate 33, 48 h; summary of the method: as §6
Aspergillus fumigatus [20] = test: Antimicrobial activity against Aspergillus fumigatus isolate 16 after 24 hrs by Etest; details: isolate 16, 24 h; summary of the method: as §4
Aspergillus fumigatus [21] = test: Antimicrobial activity against Aspergillus fumigatus isolate 28 after 24 hrs by Etest; details: isolate 28, 24 h
Summary of the method: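 Etest strips on RPMI 1640 agar with 2% glucose, pH 7.0, run per manufacturer's instructions. Incubated at 35°C; MIC read at 24 h.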

Aspergillus fumigatus [22] = test: Antimicrobial activity against Aspergillus fumigatus isolate 17 by oxygen consumption method
Summary of the method: (§9)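 Conidial suspension in RPMI 1640 broth with posaconazole at 0.25 and 2 μg/ml. Tubes agitated 12 h at 37°C in a biological oxygen monitor. Available oxygen was monitored continuously, and the MIC was assigned from the oxygen quantification.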

Aspergillus fumigatus [23] = test: Antimicrobial activity against Aspergillus fumigatus isolate 12 by CLSI M38-A2 broth microdilution method; summary of the method: as §3
Aspergillus fumigatus [24] = test: Antimicrobial activity against Aspergillus fumigatus isolate 31 by oxygen consumption method; summary of the method: as §1
Aspergillus fumigatus [25] = test: Antimicrobial activity against Aspergillus fumigatus isolate 32 by oxygen consumption method; summary of the method: as §8
Aspergillus fumigatus [26] = test: Antimicrobial activity against Aspergillus fumigatus isolate 10 by oxygen consumption method; summary of the method: as §9
Aspergillus fumigatus [27] = test: Antimicrobial activity against Aspergillus fumigatus isolate 20 after 48 hrs by Etest; details: isolate 20, 48 h; summary of the method: as §4
Aspergillus fumigatus [28] = test: Antimicrobial activity against Aspergillus fumigatus isolate 27 by CLSI M38-A2 broth microdilution method; summary of the method: as §7
Aspergillus fumigatus [29] = test: Antimicrobial activity against Aspergillus fumigatus isolate 31 after 48 hrs by Etest; details: isolate 31, 48 h; summary of the method: as §5
Aspergillus fumigatus [30] = test: Antimicrobial activity against Aspergillus fumigatus isolate 34 by CLSI M38-A2 broth microdilution method; summary of the method: as §2
Aspergillus fumigatus [31] = test: Antimicrobial activity against Aspergillus fumigatus isolate 34 after 48 hrs by Etest; details: isolate 34, 48 h; summary of the method: as §6
Aspergillus fumigatus [32] = test: Antimicrobial activity against Aspergillus fumigatus isolate 29 after 48 hrs by Etest; details: isolate 29, 48 h; summary of the method: as §5
Aspergillus fumigatus [33] = test: Antimicrobial activity against Aspergillus fumigatus isolate 37 after 48 hrs by Etest; details: isolate 37, 48 h; summary of the method: as §6
Aspergillus fumigatus [34] = test: Antimicrobial activity against Aspergillus fumigatus isolate 19 by CLSI M38-A2 broth microdilution method; summary of the method: as §3
Aspergillus fumigatus [35] = test: Antimicrobial activity against Aspergillus fumigatus isolate 29 by CLSI M38-A2 broth microdilution method; summary of the method: as §7
Aspergillus fumigatus [36] = test: Antimicrobial activity against Aspergillus fumigatus isolate 11 after 24 hrs by Etest; details: isolate 11, 24 h; summary of the method: as §4
Aspergillus fumigatus [37] = test: Antimicrobial activity against Aspergillus fumigatus isolate 11 after 48 hrs by Etest; details: isolate 11, 48 h; summary of the method: as §4
Aspergillus fumigatus [38] = test: Antimicrobial activity against Aspergillus fumigatus isolate 26 by oxygen consumption method; summary of the method: as §1
Aspergillus fumigatus [39] = test: Antimicrobial activity against Aspergillus fumigatus isolate 13 by CLSI M38-A2 broth microdilution method; summary of the method: as §3
Aspergillus fumigatus [40] = test: Antimicrobial activity against Aspergillus fumigatus isolate 10 after 24 hrs by Etest; details: isolate 10, 24 h; summary of the method: as §4
Aspergillus fumigatus [41] = test: Antimicrobial activity against Aspergillus fumigatus isolate 41 after 48 hrs by Etest; details: isolate 41, 48 h; summary of the method: as §6
Aspergillus fumigatus [42] = test: Antimicrobial activity against Aspergillus fumigatus isolate 34 by oxygen consumption method; summary of the method: as §8
Aspergillus fumigatus [43] = test: Antimicrobial activity against Aspergillus fumigatus isolate 25 after 48 hrs by Etest; details: isolate 25, 48 h; summary of the method: as §5
Aspergillus fumigatus [44] = test: Antimicrobial activity against Aspergillus fumigatus isolate 43 by CLSI M38-A2 broth microdilution method

Compound: CC[C@@H]([C@H](C)O)n1ncn(-c2ccc(N3CCN(c4ccc(OC[C@@H]5CO[C@@](Cn6cncn6)(c6ccc(F)cc6F)C5)cc4)CC3)cc2)c1=O [POSACONAZOLE]
- MIC (Aspergillus fumigatus [1]): ≤ 0.25 µg/mL
- MIC (Aspergillus fumigatus [2]): ≤ 0.25 µg/mL
- MIC (Aspergillus fumigatus [3]): 0.06 µg/mL (≈ 0.0856 µM)
- MIC (Aspergillus fumigatus [4]): 1 µg/mL (≈ 1.43 µM)
- MIC (Aspergillus fumigatus [5]): ≤ 0.03 µg/mL
- MIC (Aspergillus fumigatus [6]): 0.5 µg/mL (≈ 0.713 µM)
- MIC (Aspergillus fumigatus [7]): 0.25 µg/mL (≈ 0.357 µM)
- MIC (Aspergillus fumigatus [8]): 0.06 µg/mL (≈ 0.0856 µM)
- MIC (Aspergillus fumigatus [9]): ≤ 0.03 µg/mL
- MIC (Aspergillus fumigatus [10]): 0.125 µg/mL (≈ 0.178 µM)
- MIC (Aspergillus fumigatus [11]): 0.25 µg/mL (≈ 0.357 µM)
- MIC (Aspergillus fumigatus [12]): 0.125 µg/mL (≈ 0.178 µM)
- MIC (Aspergillus fumigatus [13]): 0.125 µg/mL (≈ 0.178 µM)
- MIC (Aspergillus fumigatus [14]): ≥ 0.5 µg/mL
- MIC (Aspergillus fumigatus [15]): 0.25 µg/mL (≈ 0.357 µM)
- MIC (Aspergillus fumigatus [16]): ≤ 0.25 µg/mL
- MIC (Aspergillus fumigatus [17]): 0.125 µg/mL (≈ 0.178 µM)
- MIC (Aspergillus fumigatus [18]): 1 µg/mL (≈ 1.43 µM)
- MIC (Aspergillus fumigatus [19]): 0.25 µg/mL (≈ 0.357 µM)
- MIC (Aspergillus fumigatus [20]): 0.125 µg/mL (≈ 0.178 µM)
- MIC (Aspergillus fumigatus [21]): 0.25 µg/mL (≈ 0.357 µM)
- MIC (Aspergillus fumigatus [22]): ≤ 0.25 µg/mL
- MIC (Aspergillus fumigatus [23]): 0.125 µg/mL (≈ 0.178 µM)
- MIC (Aspergillus fumigatus [24]): ≤ 0.25 µg/mL
- MIC (Aspergillus fumigatus [25]): ≤ 0.25 µg/mL
- MIC (Aspergillus fumigatus [26]): ≤ 0.25 µg/mL
- MIC (Aspergillus fumigatus [27]): 0.25 µg/mL (≈ 0.357 µM)
- MIC (Aspergillus fumigatus [28]): 0.125 µg/mL (≈ 0.178 µM)
- MIC (Aspergillus fumigatus [29]): 0.125 µg/mL (≈ 0.178 µM)
- MIC (Aspergillus fumigatus [30]): 0.125 µg/mL (≈ 0.178 µM)
- MIC (Aspergillus fumigatus [31]): ≤ 0.03 µg/mL
- MIC (Aspergillus fumigatus [32]): 0.25 µg/mL (≈ 0.357 µM)
- MIC (Aspergillus fumigatus [33]): 0.125 µg/mL (≈ 0.178 µM)
- MIC (Aspergillus fumigatus [34]): 0.5 µg/mL (≈ 0.713 µM)
- MIC (Aspergillus fumigatus [35]): 0.125 µg/mL (≈ 0.178 µM)
- MIC (Aspergillus fumigatus [36]): 0.125 µg/mL (≈ 0.178 µM)
- MIC (Aspergillus fumigatus [37]): 0.25 µg/mL (≈ 0.357 µM)
- MIC (Aspergillus fumigatus [38]): ≥ 0.5 µg/mL
- MIC (Aspergillus fumigatus [39]): 0.125 µg/mL (≈ 0.178 µM)
- MIC (Aspergillus fumigatus [40]): 0.125 µg/mL (≈ 0.178 µM)
- MIC (Aspergillus fumigatus [41]): ≤ 0.03 µg/mL
- MIC (Aspergillus fumigatus [42]): ≤ 0.25 µg/mL
- MIC (Aspergillus fumigatus [43]): 0.25 µg/mL (≈ 0.357 µM)
- MIC (Aspergillus fumigatus [44]): 0.125 µg/mL (≈ 0.178 µM)
